Active and inactive are the calls of the source. No cut-off for these calls is given here.
Legend:
[1] = system: Human immunodeficiency virus 1; assay: Antiviral activity against HIV-1 BaL infected in PHA-stimulated human PBMC cells assessed as viral p24 core protein level after 7 days by ELISA; type: functional, organism-based; settings: Human immunodeficiency virus 1, BaL, 168 h
In short: (§1)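 Human PBMC activated with PHA, then infected with HIV-1 (ADA or BaL strain). Infectivity was read as viral p24 core protein in the culture supernatants.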

[2] = target: T1, C-C chemokine receptor type 5 (Homo sapiens, UniProt P51681); assay: Displacement of [125I]MIP-1beta from CCR5 in IL-10-stimulated human monocytes; type: cell-based
T1 sequence (P51681 whole entry): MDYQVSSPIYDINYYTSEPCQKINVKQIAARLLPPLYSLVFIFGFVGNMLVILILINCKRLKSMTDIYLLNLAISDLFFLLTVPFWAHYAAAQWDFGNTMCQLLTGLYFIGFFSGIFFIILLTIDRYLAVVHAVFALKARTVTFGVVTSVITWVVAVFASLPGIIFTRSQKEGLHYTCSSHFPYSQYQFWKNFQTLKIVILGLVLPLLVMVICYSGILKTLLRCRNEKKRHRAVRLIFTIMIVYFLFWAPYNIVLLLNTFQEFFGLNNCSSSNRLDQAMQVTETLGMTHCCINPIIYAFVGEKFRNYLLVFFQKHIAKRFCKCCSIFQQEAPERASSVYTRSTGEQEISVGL

[3] = system: Human immunodeficiency virus 1; assay: Antiviral activity against HIV-1 ADA infected in PHA-stimulated human PBMC cells assessed as viral p24 core protein level after 7 days by ELISA; type: functional, organism-based; settings: Human immunodeficiency virus 1, ADA, 168 h; in short: as §1
[4] = target: T1, C-C chemokine receptor type 5; assay: Antagonist activity at CCR5 assessed as inhibition of intracellular calcium mobilization; type: functional, cell-based
[5] = Tmax in rat at 20 mg/kg, po; type: ADME, organism-based; parameters: dose 20 mg/kg, route oral; settings: in vivo
[6] = Half life in human in repeated dosing regimen; type: ADME, organism-based; settings: in vivo
[7] = system: Human immunodeficiency virus 1; assay: Antiviral activity against HIV-1 R5 clade J infected in human PBMC cells; type: functional; settings: Human immunodeficiency virus 1, R5 clade J
[8] = system: Human immunodeficiency virus 1; assay: Antiviral activity against HIV-1 R5 clade A infected in human PBMC cells; type: functional; settings: Human immunodeficiency virus 1, R5 clade A
[9] = AUC in dog at 1 mg/kg, iv; type: ADME, organism-based, Canis lupus familiaris; parameters: dose 1 mg/kg, route intravenous; settings: plasma
[10] = system: Human immunodeficiency virus 1; assay: Antiviral activity against HIV-1 R5 clade E infected in human PBMC cells; type: functional; settings: Human immunodeficiency virus 1, R5 clade E
[11] = AUC in rat at 20 mg/kg, po; type: ADME, organism-based; parameters: dose 20 mg/kg, route oral; settings: plasma
[12] = Cmax in rat at 20 mg/kg, po; type: ADME, organism-based; parameters: dose 20 mg/kg, route oral; settings: in vivo
[13] = Oral bioavailability in dog at 20 mg/kg; type: ADME, organism-based, Canis lupus familiaris; settings: in vivo
[14] = Permeability across basolateral to apical side in human Caco2 cells; type: ADME, cell-based; settings: Caco-2, read-out: permeability
Cytochrome P450 1A2 = target: T2, Cytochrome P450 1A2 (Homo sapiens, UniProt P05177); assay: Inhibition of CYP1A2; type: ADME
T2 sequence (P05177 whole entry): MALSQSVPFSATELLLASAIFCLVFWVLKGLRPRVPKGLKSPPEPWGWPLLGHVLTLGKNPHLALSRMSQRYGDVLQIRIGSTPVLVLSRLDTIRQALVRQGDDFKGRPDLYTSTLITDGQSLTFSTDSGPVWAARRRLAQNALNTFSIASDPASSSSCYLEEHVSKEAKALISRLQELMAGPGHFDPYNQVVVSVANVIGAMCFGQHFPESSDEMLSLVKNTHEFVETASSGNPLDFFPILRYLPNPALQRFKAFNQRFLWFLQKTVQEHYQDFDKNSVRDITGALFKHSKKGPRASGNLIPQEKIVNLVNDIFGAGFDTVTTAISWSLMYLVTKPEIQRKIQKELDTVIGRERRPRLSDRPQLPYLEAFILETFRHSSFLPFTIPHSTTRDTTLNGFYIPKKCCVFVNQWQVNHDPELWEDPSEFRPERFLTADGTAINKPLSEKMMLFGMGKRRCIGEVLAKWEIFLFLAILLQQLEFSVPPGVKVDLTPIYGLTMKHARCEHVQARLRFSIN

[15] = system: Human immunodeficiency virus 1; assay: Antiviral activity against HIV-1 R5 clade C infected in human PBMC cells; type: functional; settings: Human immunodeficiency virus 1, R5 clade C
[16] = target: T1, C-C chemokine receptor type 5; assay: Antagonist activity at CCR5 assessed as inhibition of ERK phosphorylation; type: functional
[17] = Oral bioavailability in rat at 20 mg/kg; type: ADME, organism-based; settings: in vivo
[18] = Systemic clearance in rat at 1 mg/kg, iv; type: ADME, organism-based; parameters: dose 1 mg/kg, route intravenous; settings: in vivo
[19] = Half life in rat at 1 mg/kg, iv; type: ADME, organism-based; parameters: dose 1 mg/kg, route intravenous; settings: in vivo
[20] = Half life in dog at 20 mg/kg, po; type: ADME, organism-based, Canis lupus familiaris; parameters: dose 20 mg/kg, route oral; settings: in vivo
Cytochrome P450 2C9 = Cytochrome P450 2C9 (Homo sapiens, UniProt P11712); assay: Inhibition of CYP2C9; type: ADME
Cytochrome P450 2C9, sequence (P11712 whole entry): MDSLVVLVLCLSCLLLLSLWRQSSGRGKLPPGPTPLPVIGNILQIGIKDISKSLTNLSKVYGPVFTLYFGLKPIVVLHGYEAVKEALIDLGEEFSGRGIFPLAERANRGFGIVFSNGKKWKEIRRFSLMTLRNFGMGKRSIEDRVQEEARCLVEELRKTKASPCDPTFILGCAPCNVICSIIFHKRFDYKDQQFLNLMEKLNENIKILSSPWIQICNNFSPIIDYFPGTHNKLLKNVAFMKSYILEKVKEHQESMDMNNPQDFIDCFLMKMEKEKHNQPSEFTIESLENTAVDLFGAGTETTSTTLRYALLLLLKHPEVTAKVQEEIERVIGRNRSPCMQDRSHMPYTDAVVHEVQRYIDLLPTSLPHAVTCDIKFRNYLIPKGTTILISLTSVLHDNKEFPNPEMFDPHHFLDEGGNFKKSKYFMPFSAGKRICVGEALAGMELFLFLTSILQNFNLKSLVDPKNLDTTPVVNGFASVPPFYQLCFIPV

[21] = target: T1, C-C chemokine receptor type 5; assay: Activation of CCR5 in human PBMC cells; type: cell-based
[22] = AUC in rat at 1 mg/kg, iv; type: ADME, organism-based; parameters: dose 1 mg/kg, route intravenous; settings: plasma
[23] = Half life in dog at 1 mg/kg, iv; type: ADME, organism-based, Canis lupus familiaris; parameters: dose 1 mg/kg, route intravenous; settings: in vivo
[24] = Cmax in dog at 20 mg/kg, po; type: ADME, organism-based, Canis lupus familiaris; parameters: dose 20 mg/kg, route oral; settings: in vivo
[25] = system: Human immunodeficiency virus 1; assay: Antiviral activity against HIV-1 X4 infected in PBMC cells; type: functional, organism-based
Cytochrome P450 2C19 = Cytochrome P450 2C19 (Homo sapiens, UniProt P33261); assay: Inhibition of CYP2C19; type: ADME
Cytochrome P450 2C19, sequence (P33261 whole entry): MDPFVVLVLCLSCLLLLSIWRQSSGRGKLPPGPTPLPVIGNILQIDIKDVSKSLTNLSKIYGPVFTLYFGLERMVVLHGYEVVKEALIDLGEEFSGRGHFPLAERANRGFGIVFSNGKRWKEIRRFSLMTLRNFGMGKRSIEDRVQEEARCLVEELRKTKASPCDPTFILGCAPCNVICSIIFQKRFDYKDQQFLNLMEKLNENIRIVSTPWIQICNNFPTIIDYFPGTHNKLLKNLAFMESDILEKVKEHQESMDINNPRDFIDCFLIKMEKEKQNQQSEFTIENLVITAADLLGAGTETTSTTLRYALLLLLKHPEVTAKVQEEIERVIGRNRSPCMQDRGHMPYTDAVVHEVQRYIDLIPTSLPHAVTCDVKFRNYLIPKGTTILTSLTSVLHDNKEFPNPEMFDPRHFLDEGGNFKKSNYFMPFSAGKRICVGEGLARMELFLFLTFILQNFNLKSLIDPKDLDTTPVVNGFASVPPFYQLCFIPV

[26] = system: Human immunodeficiency virus 1; assay: Antiviral activity against HIV-1 R5 clade B infected in human PBMC cells; type: functional; settings: Human immunodeficiency virus 1, R5 clade B
[27] = Systemic clearance in dog at 1 mg/kg, iv; type: ADME, organism-based, Canis lupus familiaris; parameters: dose 1 mg/kg, route intravenous; settings: in vivo
[28] = target: T1, C-C chemokine receptor type 5; assay: Antagonist activity at CCR5 assessed as inhibition of receptor internalization; type: functional
[29] = Tmax in dog at 20 mg/kg, po; type: ADME, organism-based, Canis lupus familiaris; parameters: dose 20 mg/kg, route oral; settings: in vivo
Cytochrome P450 2D6 = Cytochrome P450 2D6 (Homo sapiens, UniProt P10635); assay: Inhibition of CYP2D6; type: ADME
Cytochrome P450 2D6, sequence (P10635 whole entry): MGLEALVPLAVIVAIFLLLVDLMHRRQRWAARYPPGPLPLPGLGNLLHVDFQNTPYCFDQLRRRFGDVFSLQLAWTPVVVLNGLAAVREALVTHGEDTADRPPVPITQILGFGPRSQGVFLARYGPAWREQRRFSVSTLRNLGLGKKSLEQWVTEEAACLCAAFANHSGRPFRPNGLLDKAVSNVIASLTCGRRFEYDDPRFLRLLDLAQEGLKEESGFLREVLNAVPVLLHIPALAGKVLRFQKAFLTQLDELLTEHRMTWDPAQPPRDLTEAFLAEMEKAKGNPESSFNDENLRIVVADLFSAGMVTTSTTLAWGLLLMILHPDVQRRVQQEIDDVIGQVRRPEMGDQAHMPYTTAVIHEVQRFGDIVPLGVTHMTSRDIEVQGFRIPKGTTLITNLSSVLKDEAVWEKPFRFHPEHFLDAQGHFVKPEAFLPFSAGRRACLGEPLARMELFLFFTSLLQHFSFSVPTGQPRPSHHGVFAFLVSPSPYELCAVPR

[30] = Protein binding in human serum assessed as fraction unbound; type: ADME, cell-free
[31] = system: Human immunodeficiency virus 1; assay: Antiviral activity against HIV-1 R5 clade D infected in human PBMC cells; type: functional; settings: Human immunodeficiency virus 1, R5 clade D
[32] = system: Human immunodeficiency virus 1; assay: Antiviral activity against HIV-1 R5 clade G infected in human PBMC cells; type: functional; settings: Human immunodeficiency virus 1, R5 clade G
[33] = Half life in rat at 20 mg/kg, po; type: ADME, organism-based; parameters: dose 20 mg/kg, route oral; settings: in vivo
Cytochrome P450 3A4 = Cytochrome P450 3A4 (Homo sapiens, UniProt P08684); assay: Inhibition of CYP3A4; type: ADME
Cytochrome P450 3A4, sequence (P08684 whole entry): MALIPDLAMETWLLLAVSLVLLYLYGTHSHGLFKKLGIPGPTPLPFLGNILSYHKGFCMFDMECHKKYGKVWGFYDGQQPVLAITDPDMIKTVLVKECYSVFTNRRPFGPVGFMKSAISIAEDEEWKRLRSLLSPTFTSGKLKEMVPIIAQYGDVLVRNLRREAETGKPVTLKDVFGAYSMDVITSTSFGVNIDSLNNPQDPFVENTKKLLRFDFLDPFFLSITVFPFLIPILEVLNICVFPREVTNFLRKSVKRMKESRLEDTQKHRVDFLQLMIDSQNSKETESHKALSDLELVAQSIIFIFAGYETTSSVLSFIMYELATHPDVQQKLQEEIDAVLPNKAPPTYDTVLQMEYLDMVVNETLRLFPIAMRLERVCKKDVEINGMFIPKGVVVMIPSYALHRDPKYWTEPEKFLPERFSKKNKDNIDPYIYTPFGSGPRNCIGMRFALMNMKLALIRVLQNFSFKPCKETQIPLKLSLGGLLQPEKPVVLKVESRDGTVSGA

[34] = Plasma concentration in rat at 20 mg/kg, po after 24 hrs; type: ADME, organism-based; parameters: dose 20 mg/kg, route oral
[35] = AUC in dog at 20 mg/kg, po; type: ADME, organism-based, Canis lupus familiaris; parameters: dose 20 mg/kg, route oral; settings: plasma
[36] = target: Voltage-gated inwardly rectifying potassium channel KCNH2 (Homo sapiens, UniProt Q12809); assay: Inhibition of human hERG
Voltage-gated inwardly rectifying potassium channel KCNH2, sequence (Q12809 whole entry): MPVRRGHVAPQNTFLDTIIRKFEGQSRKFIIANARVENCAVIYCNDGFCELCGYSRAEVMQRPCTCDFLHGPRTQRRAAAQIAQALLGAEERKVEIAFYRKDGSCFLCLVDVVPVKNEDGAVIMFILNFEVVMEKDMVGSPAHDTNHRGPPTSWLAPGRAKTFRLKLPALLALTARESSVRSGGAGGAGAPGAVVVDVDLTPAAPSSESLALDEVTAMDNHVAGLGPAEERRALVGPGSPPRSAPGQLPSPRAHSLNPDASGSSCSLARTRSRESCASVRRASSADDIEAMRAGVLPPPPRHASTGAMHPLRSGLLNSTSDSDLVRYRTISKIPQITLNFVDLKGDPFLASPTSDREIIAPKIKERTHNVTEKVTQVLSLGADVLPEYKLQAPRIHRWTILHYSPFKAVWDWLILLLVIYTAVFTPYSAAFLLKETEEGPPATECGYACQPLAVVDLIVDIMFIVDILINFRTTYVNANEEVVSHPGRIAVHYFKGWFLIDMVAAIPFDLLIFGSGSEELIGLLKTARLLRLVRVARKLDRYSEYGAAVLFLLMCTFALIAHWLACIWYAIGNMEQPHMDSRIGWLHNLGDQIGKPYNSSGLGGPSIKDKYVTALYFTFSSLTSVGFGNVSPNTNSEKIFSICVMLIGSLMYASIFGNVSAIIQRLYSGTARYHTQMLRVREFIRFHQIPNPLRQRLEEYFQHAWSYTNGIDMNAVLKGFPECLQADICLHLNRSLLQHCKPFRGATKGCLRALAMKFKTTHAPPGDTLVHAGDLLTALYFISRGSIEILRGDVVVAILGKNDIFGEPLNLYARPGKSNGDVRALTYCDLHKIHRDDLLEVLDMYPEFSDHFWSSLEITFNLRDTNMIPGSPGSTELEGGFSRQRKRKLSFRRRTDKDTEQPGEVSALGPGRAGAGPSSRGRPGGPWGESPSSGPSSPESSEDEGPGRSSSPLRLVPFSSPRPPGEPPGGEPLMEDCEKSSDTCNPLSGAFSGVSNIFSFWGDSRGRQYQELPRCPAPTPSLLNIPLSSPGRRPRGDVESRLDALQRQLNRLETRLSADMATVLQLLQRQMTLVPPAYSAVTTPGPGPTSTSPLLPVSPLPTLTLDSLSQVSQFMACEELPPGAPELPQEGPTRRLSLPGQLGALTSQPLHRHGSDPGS
In short: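 hERG potassium current was measured by patch clamp, and IC50 was derived from current inhibition.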

Canis familiaris = assay: Volume of distribution in dog at 1 mg/kg, iv; type: ADME, organism-based, Canis lupus familiaris; parameters: dose 1 mg/kg, route intravenous; settings: in vivo
[37] = system: Human immunodeficiency virus 1; assay: Antiviral activity against HIV-1 R5 clade F infected in human PBMC cells; type: functional; settings: Human immunodeficiency virus 1, R5 clade F
[38] = Induction of Cytochrome P450 up to 30 uM; type: ADME
Rattus norvegicus = assay: Volume of distribution in rat at 1 mg/kg, iv; type: ADME, organism-based; parameters: dose 1 mg/kg, route intravenous; settings: in vivo

## Cc1ncnc(C)c1C(=O)N1CCC(C)(N2CCN(C3CCc4cc(Br)ccc43)[C@@H](C)C2)CC1 (single isomer, unassigned; diastereomer 1)
[1]
  IC50: 334 nM
[2]
  IC50: 3.9 nM

## Cc1ncnc(C)c1C(=O)N1CCC(C)(N2CCN([C@H]3c4ccc(C(F)(F)F)cc4C[C@@H]3O)[C@@H](C)C2)CC1
[2]
  IC50: > 1000 nM

## CO[C@@H]1Cc2cc(C(F)(F)F)ccc2[C@H]1N1CCN(C2(C)CCN(C(=O)c3c(C)ncnc3C)CC2)C[C@@H]1C
[3]
  IC50: 12 nM
[1]
  IC50: 11 nM
[2]
  IC50: 4.6 nM

## CCO[C@@H]1Cc2cc(C(F)(F)F)ccc2[C@H]1N1CCN(C2(C)CCN(C(=O)c3c(C)ncnc3C)CC2)C[C@@H]1C [INCB-9471]
[4]
  IC50: 16 nM
[5]
  Tmax: 3 h
[6]
  half-life: 58 h
[7]
  IC90: 9 nM
[3]
  IC50: 0.36 nM
[8]
  IC90: 9 nM
[9]
  AUC: 7.85 µM·h
[10]
  IC90: 9 nM
[11]
  AUC: 55.2 µM·h
[12]
  Cmax: 4.07 µM
[13]
  bioavailability: 95%
[14]
  Papp B→A: 16.5 ×10⁻⁶ cm/s
Cytochrome P450 1A2
  IC50: > 25000 nM
[15]
  IC90: 9 nM
[16]
  IC50: 3 nM
[17]
  bioavailability: 100%
[18]
  clearance: 10.3 mL/min/kg
[19]
  half-life: 6 h
[20]
  half-life: 17 h
Cytochrome P450 2C9
  IC50: > 25000 nM
[21]
  Kd: 3.1 nM
[22]
  AUC: 2.9 µM·h
[23]
  half-life: 11 h
[24]
  Cmax: 14 µM
[25]
  Activity: inactive
Cytochrome P450 2C19
  IC50: > 25000 nM
[26]
  IC90: 9 nM
[27]
  clearance: 3.33 mL/min/kg
[28]
  IC50: 1.5 nM
[1]
  IC50: 0.16 nM
[29]
  Tmax: 0.5 h
Cytochrome P450 2D6
  IC50: > 25000 nM
[30]
  fraction unbound: 0.16
[31]
  IC90: 9 nM
[32]
  IC90: 9 nM
[33]
  half-life: 12 h
Cytochrome P450 3A4
  IC50: > 25000 nM
[34]
  concentration at 24 h: 1.09 µM
[35]
  AUC: 150 µM·h
[36]
  IC50: 4500 nM
Canis familiaris
  Vd: 3.8 L/kg
[37]
  IC90: 9 nM
[38]
  Activity: Not Active
Rattus norvegicus
  Vd: 4.1 L/kg
[2]
  IC50: 6.5 nM

## Cc1ncnc(C)c1C(=O)N1CCC(C)(N2CCN(C3CCc4cc(Br)ccc43)[C@@H](C)C2)CC1 (mixture of isomers)
[2]
  IC50: 190 nM

## Cc1ncnc(C)c1C(=O)N1CCC(C)(N2CCN(C3CCc4cc(C(F)(F)F)ccc43)[C@@H](C)C2)CC1 (single isomer, unassigned)
[1]
  IC50: 19 nM
[2]
  IC50: 5 nM

## CCO[C@H]1Cc2cc(C(F)(F)F)ccc2[C@@H]1N1CCN(C2(C)CCN(C(=O)c3c(C)ncnc3C)CC2)C[C@@H]1C
[2]
  IC50: > 1000 nM

## Cc1ncnc(C)c1C(=O)N1CCC(C)(N2CCN([C@@H]3c4ccc(C(F)(F)F)cc4C[C@H]3O)[C@@H](C)C2)CC1
[2]
  IC50: 211 nM

## COC[C@@H](c1ccc(C(F)(F)F)cc1)N1CCN(C2(C)CCN(C(=O)c3c(C)ncnc3C)CC2)C[C@@H]1C [VICRIVIROC]
[6]
  half-life: 28 h
[3]
  IC50: 0.56 nM
[1]
  IC50: 0.23 nM

## CO[C@H]1Cc2cc(C(F)(F)F)ccc2[C@@H]1N1CCN(C2(C)CCN(C(=O)c3c(C)ncnc3C)CC2)C[C@@H]1C
[2]
  IC50: > 1000 nM

Source: ChEMBL document CHEMBL1687698, “Discovery of INCB9471, a Potent, Selective, and Orally Bioavailable CCR5 Antagonist with Potent Anti-HIV-1 Activity” (ACS Med Chem Lett, 2010)
